Drawing on ChEMBL document CHEMBL1127440, “Structure-affinity relationship studies on 5-HT1A receptor ligands. 2. Heterobicyclic phenylpiperazines with N4-aralkyl substituents” (J Med Chem, 1994), this text covers Ki for 18 molecules.

This experiment has as its target T1, 5-hydroxytryptamine receptor 1A (Rattus norvegicus, UniProt P19327).
T1 sequence (P19327 whole entry): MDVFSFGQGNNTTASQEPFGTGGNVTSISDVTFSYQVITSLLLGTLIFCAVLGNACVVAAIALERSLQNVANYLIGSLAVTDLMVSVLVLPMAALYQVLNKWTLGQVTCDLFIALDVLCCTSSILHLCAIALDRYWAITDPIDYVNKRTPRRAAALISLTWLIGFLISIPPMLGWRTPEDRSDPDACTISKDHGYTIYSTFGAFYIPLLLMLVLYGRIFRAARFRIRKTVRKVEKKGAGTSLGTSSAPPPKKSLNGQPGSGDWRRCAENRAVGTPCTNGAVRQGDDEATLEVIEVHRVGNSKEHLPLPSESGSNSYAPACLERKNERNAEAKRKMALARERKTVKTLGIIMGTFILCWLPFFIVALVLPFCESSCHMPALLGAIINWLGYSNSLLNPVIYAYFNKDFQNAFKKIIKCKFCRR
The experiment in a line: Binding affinity to displace [3H]2-(di-N-propylamino)-8-hydroxy-tetralin from 5-hydroxytryptamine 1A (5-HT1A) receptor in rat frontal cortex homogenates. It counts as tissue-based. The essentials:
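Rat frontal cortex homogenate; [3H]-8-OH-DPAT displaced from specific 5-HT1A sites. Each compound was tested at four to six concentrations in triplicate per assay. Three to six independent assays were run per compound. Ki ± SEM (nM) reported.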
One may read the Ki as the equilibrium dissociation constant of an inhibitor or competing ligand from its target. The low end stands for tighter binding, the high end for weaker binding. Molecule `c1ccc(CCN2CCN(c3cccc4c3OCCO4)CC2)cc1` yielded a Ki of 0.47 nM.

`O=C(CCCN1CCN(c2cccc3ccoc23)CC1)c1ccc(F)cc1` displayed a Ki of 1 nM.

Turning to `c1ccc(CN2CCN(c3cccc4ccoc34)CC2)cc1`, the affinity, expressed as Ki, was 22 nM.

Take `O=C(CCCN1CCN(c2cccc3c2OCCO3)CC1)c1ccccc1`: the affinity, expressed as Ki, was 0.67 nM.

With `c1ccc(OCCN2CCN(c3cccc4c3OCCO4)CC2)cc1`, the affinity, expressed as Ki, was 0.73 nM.

As to `c1ccc2c(c1)OCC(CN1CCN(c3cccc4c3OCCO4)CC1)O2` (stereo not drawn), the Ki was 4 nM.

`c1ccc(CCCCN2CCN(c3cccc4c3OCCO4)CC2)cc1` came in with a Ki of 0.32 nM. Against the preceding molecule, the Ki is about 12-fold lower.

Molecule `c1ccc(OCCN2CCN(c3cccc4ccoc34)CC2)cc1` gave an inhibition constant (Ki) of 0.46 nM. This Ki and that of the molecule before are within 1.5-fold of each other.

Consider `O=C(CCCN1CCN(c2cccc3c2OCCO3)CC1)c1ccc(F)cc1`, for which affinity was put at a Ki of 1.4 nM. This Ki is about 3-fold higher than that of the molecule before.

On to `c1ccc(CCN2CCN(c3cccc4ccoc34)CC2)cc1`, for which the Ki is 0.37 nM. This Ki lies about 3.8-fold lower than the previous one.

`c1ccc(OCCCN2CCN(c3cccc4c3OCCO4)CC2)cc1` came in with a Ki of 0.95 nM. Against the preceding molecule, the Ki is about 2.6-fold higher.

Regarding `c1ccc(OCCCN2CCN(c3cccc4ccoc34)CC2)cc1`, the affinity, expressed as Ki, was 0.85 nM.

`O=C(NCCN1CCN(c2cccc3ccoc23)CC1)c1ccc(F)cc1`: affinity was put at a Ki of 0.15 nM.

The molecule `O=C(NCCN1CCN(c2cccc3c2OCCO3)CC1)c1ccc(F)cc1` came in with a Ki of 0.3 nM.

As for `O=C(NCCN1CCN(c2cccc3ccoc23)CC1)C1CCCCC1`, the Ki was 0.2 nM.

The molecule `c1ccc(CN2CCN(c3cccc4c3OCCO4)CC2)cc1` displayed a Ki of 28 nM.

`O=C(NCCN1CCN(c2cccc3c2OCCO3)CC1)C1CCCCC1` came in with a Ki of 0.44 nM. Against the preceding molecule, the Ki is about 64-fold lower.

For `c1ccc2c(c1)OCC(CN1CCN(c3cccc4ccoc34)CC1)O2` (stereo not drawn), affinity was put at a Ki of 5.8 nM. Compared with the last molecule, the Ki is about 13-fold higher.
